# Laboratory results taken from article PMC6331719 (The EMBO Journal, 2018).
# Columns and labels:
# [1] = tested on: BALB/c mice small intestine; assay: Small intestine protein markers; format: in vivo, mouse; settings: VX-770 i.p. prior to gliadin
# [2] = tested on: CFTR (Caco‐2 cells); assay: Ussing chamber, CFTR-dependent Cl- secretion in Caco-2 cells; format: cell-based, human; settings: for Protection against P31–43-mediated reduction of chloride current: pre-incubation up to 20 min, VX-770 10 μM, Vrx-532 20 μM
# Procedure, shortened: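 Caco-2 or T84 monolayers grown on 0.4-μm Transwells to 800–1,200 Ω cm2, then mounted in Ussing chambers. Ringer both sides, 37°C, gassed with 95% O2/5% CO2. Cells pretreated 3 h with peptides (20 μg/ml) or PT gliadin (500 μg/ml), or given bath peptides (100 μM, 3–5 min) after 100 μM amiloride. VX-770 10 μM for 5 min. Forskolin 20 μM; peak CFTRinh172-sensitive Isc.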
# [3] = tested on: BALB/c mice small intestine; assay: Small intestine transcript levels, BALB/c mice; format: in vivo, mouse; settings: VX-770 i.p. prior to gliadin
# [4] = tested on: celiac PBMC; assay: Caco-2 / celiac PBMC bidimensional co-culture, cytokine release; format: cell-based, human; settings: VX-770, P < 0.01
# [5] = tested on: NOD‐DQ8 mice; assay: Gliadin-challenged NOD-DQ8 mice; format: in vivo, mouse; settings: gliadin 4 weeks, VX-770 i.p.
# Procedure, shortened: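 NOD.[…] AB0null mice expressing HLA-DQ8 (congenic NOD background), 10 per group. Oral gliadin or vehicle for 4 weeks: 5 mg daily for 1 week, then 5 mg thrice weekly for 3 weeks. VX-770 given intraperitoneally 15 min before each gliadin challenge.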
# [6] = tested on: TG2 and CFTR; assay: Co-immunoprecipitation of TG2 and CFTR, Caco-2 cells; format: cell-based, human; settings: Caco-2, pre-treatment
# [7] = tested on: CFTR (Caco-2 cells); assay: CFTR stability, ubiquitination and plasma membrane level, Caco-2 cells; format: cell-based, human; settings: Caco-2, pre-incubation with potentiator, 24 h
# Procedure, shortened: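 Caco-2 cells homogenised and spun at 2,300 × g for 15 min, then 16,000 × g for 1 h at 4°C. The membrane pellet was solubilised in Tris–HCl pH 7.4/EDTA buffer with 1% Triton X-100 and spun at 60,000 × g for 1 h to give the plasma-membrane fraction. Fraction used for IP or immunoblot against CFTR, ubiquitin, CHIP and related markers. Potentiator VX-770 at 10 μM.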
# [8] = tested on: Caco‐2 cells; assay: F-actin confocal staining, Caco-2 cells; format: cell-based, human; settings: Caco-2, 24 h, VX-770
# [9] = tested on: Caco‐2 cells; assay: Endosomal trafficking markers, Caco-2 cells; format: cell-based, human; settings: for Protection from P31–43 effects on BECN1, hVps34, UVRAG, Rab5, Rab7: Caco-2, pre-incubation with potentiator
# Procedure, shortened: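 Endosomal fractions isolated from treated and untreated Caco-2 cells. Rab5 and Rab7 immunoblotted, with EEA-1 as loading control. Densitometry reported as mean ± SD of triplicate independent experiments. Potentiator VX-770 used at 10 μM.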
# [10] = tested on: TG2; assay: TG2 activity and TG2-catalysed crosslinking in Caco-2 cells; format: cell-based, human; settings: Caco-2, Ca2+ pulse, BAP incorporation
# [11] = tested on: wild‐type mouse CFTR; settings: ref Cui & McCarty, 2015; Cui et al, 2016; Zeng et al, 2017; cited from earlier work
# [12] = tested on: celiac PBMC; assay: Caco-2 CFTR-KO / celiac PBMC co-culture, cytokine release; format: cell-based, human; settings: VX-770, P31–43 and P57–68 challenge
# [13] = tested on: Caco‐2 cells; assay: Epithelial stress / innate immune markers by immunoblot, Caco-2 cells; format: cell-based, human
# [14] = tested on: CFTR (small intestine, BALB/c mice); assay: Ussing chamber, small intestine of BALB/c mice; format: in vivo, mouse; settings: VX-770 i.p. 15 min prior to gliadin, 4 weeks
# Procedure, shortened: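 BALB/c mice on a gluten-free diet for ≥3 generations were given oral gliadin (5 mg daily for 1 week, then thrice weekly for 3 weeks) ± VX-770; n = 10 per group. Small intestine tissue was mounted in Ussing chambers with identical Ringer on both sides, at 37°C, stirred and gassed with 95% O2/5% CO2.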
# [15] = tested on: BALB/c mice small intestine; assay: Small intestine cytokine protein levels; format: in vivo, mouse; settings: VX-770 i.p. prior to gliadin
# Procedure, shortened: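 BALB/c mice kept gluten-free for at least three generations, 10 weeks old, at least 10 per group. Oral gliadin or vehicle for 4 weeks (5 mg daily for 1 week, then thrice weekly for 3 weeks). Small-intestine homogenates assayed for IL-10 and TGF-β by ELISA, read in triplicate at 450 nm. Values normalised to Bradford protein.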
# [16] = tested on: CFTR; assay: Co-immunoprecipitation of CFTR with biotinylated peptide, Caco-2 cells; format: binding, human; settings: short pre-incubation, Caco-2
# [17] = tested on: IL‐15 (Caco‐2 cells); assay: IL-15 production; format: cell-based, human; settings: Caco-2, VX-770 pre-treatment, P < 0.001
# [18] = tested on: CFTR (Caco-2 and T84 cells); assay: Iodide efflux by SPQ in intestinal epithelial cells; format: cell-based, human; settings: 20 min pre-treatment with potentiator, n = 3
# [19] = tested on: BALB/c mice; assay: Intestinal permeability; format: in vivo, mouse; settings: VX-770 i.p. prior to gliadin, 4 weeks
# Procedure, shortened: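 BALB/c mice kept ≥3 generations on a gluten-free diet were gavaged with gliadin (5 mg daily for 1 week, then thrice weekly for 3 weeks) ± intraperitoneal VX-770 15 min before; n = 10 per group. FITC-D4000 (600 mg/kg) was gavaged, and cardiac blood taken 1 h later. Plasma was diluted 1:1 in PBS and read at ex 485/em 528 nm against standards (50–0.312 μg/ml). Values are means ± SD of triplicate pooled samples.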
# [20] = tested on: Caco‐2CFTR‐KO cells; assay: IL-15 production and ERK1/2 phosphorylation, Caco-2 CFTR-KO cells; format: cell-based, human
# [21] = tested on: NOD mice; assay: Gliadin-challenged NOD mice; format: in vivo, mouse; settings: gliadin after diabetes onset, VX-770 i.p.
# Procedure, shortened: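 Female NOD mice with diabetes (blood glucose > 250 mg/dl, monitored weekly) were used at 12–13 weeks. They were challenged orally with gliadin for 4 consecutive weeks. VX-770 was given intraperitoneally 15 min before each challenge. n = 10 mice per group.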
# [22] = tested on: CFTR; assay: Proximity ligation assay CFTR / P31–43, Caco-2 cells; format: binding, human; settings: short pre-incubation
# Procedure, shortened: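 Caco-2 cells were pre-incubated up to 20 min with VX-770 (10 μM), then exposed to P31–43. Cells were fixed in 4% PFA for 15 min at room temperature and blocked with 0.1% Triton X-100/0.5% BSA. Primary antibodies were applied overnight at 4°C and Duolink probes (1:5) for 1 h at 37°C. Ligation, rolling-circle amplification, red detection and DAPI counterstain followed.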
# [23] = tested on: IL‐15 (Caco‐2 cells); assay: IL-15 in lower compartment of bidimensional culture; format: cell-based, human; settings: VX-770, P < 0.001 vs. peptide combination
# [24] = tested on: duodenal biopsies from CD patients; assay: Duodenal biopsies from CD patients, CD3+CD25+ cells in lamina propria; format: cell-based, human; settings: Vrx-532 20 μM, 3 h pre-incubation
structure (smiles),measurement,setting,value
CC(C)(C)c1cc(C(C)(C)C)c(NC(=O)c2c[nH]c3ccccc3c2=O)cc1O [VX‐770],NKG2D upregulation on intraepithelial lymphocytes,[1],counteracted
same,NLRP3 expression,[1],counteracted gliadin‐induced NLRP3 expression
same,TG2 protein levels,[1],opposed the ability of gliadin to increase TG2 protein levels
same,NHERF-1 depletion,[1]; 4 weeks,abrogated the depletion of NHERF‐1
same,Effect of VX-770 on chloride current when added after P31–43,[2]; P31–43 100 μM then VX-770 10 μM then Fsk,poorly active
same,Protection against P31–43-mediated reduction of chloride current,[2],prevented
same,Rorc and Tbet,[3],downregulated upon VX‐770 treatment
same,IL-10 levels,[4],increased IL‐10 levels
same,Prevention of IFN-γ production,[4],prevented the production of IFN‐γ by PT gliadin or peptide combination
same,Protective effects in NOD-DQ8 mice,[5],in NOD‐DQ8 mice as well
same,Prevention of P31–43-induced TG2–CFTR interaction,[6],abolished the P31–43‐induced interaction of TG2 and CFTR
same,Prevention of P31–43 effects on CFTR stability / plasma membrane level,[7],prevented
same,Formation of F-actin stress fibers induced by P31–43,[8],negated the capacity of P31–43 to induce the formation of F‐actin stress fibers
same,P31–43-mediated increase in CD71 cell surface expression,[9]; Caco-2,blocked the P31–43‐mediated increase in the cell surface expression of transferrin receptor
same,"Protection from P31–43 effects on BECN1, hVps34, UVRAG, Rab5, Rab7",[9],counteracted
same,P31–43-induced CD71–SIgA interaction,[9]; Caco-2 pre-incubated with SIgA 1 h at 4°C,abrogated the ability of P31–43 to increase the interaction of CD71 with SIgA
same,Effect on TG2-mediated transamidation reactions itself,[10],no impact on TG2‐mediated transamidation reactions
same,Potentiation of wild-type mouse CFTR channel function,[11],potentiate the ion channel function of wild‐type mouse CFTR
same,Prevention of IFN-γ production with Caco-2 CFTR-KO,[12],failed to prevent the production of IFN‐γ by celiac PBMC
same,"Prevention of P31–43-induced NF-κB p65 translocation, NLRP3 expression, caspase-1 cleavage","[13]; Caco-2, VX-770",prevented additional pro‐inflammatory P31–43 effects
same,"Protection from P31–43-induced epithelial stress (PPARγ, phERK1/2, HSP70)","[13]; Caco-2, pre-incubation with VX-770",protected Caco‐2 cells from signs of P31–43‐induced epithelial stress
same,"CFTR function and protein expression, gliadin-sensitive mice",[14],prevented the gliadin‐induced decrease in CFTR function (Fig 5A) and protein expression
same,IL-10 and TGF-β production,[15],improved IL‐10 and TGF‐β production
same,IL-21 expression,[15],inhibited the gliadin‐induced expression of IL‐21
same,"IL-15, IL-17A and IFN-γ mRNA and protein",[15]; P < 0.001,"prevented the gliadin‐induced upregulation of IL‐15, IL‐17A, and IFN‐γ mRNA"
same,Effect of VX-770 on P31–43 interaction with CFTR (co-immunoprecipitation),[16],abolished the interaction of P31–43 with CFTR
same,P31–43-induced IL-15 production,[17],prevented the P31–43‐induced production of IL‐15
same,Protection of iodide efflux against P31–43,[18],protecting intestinal epithelial cells against P31–43‐mediated CFTR inhibition
same,Intestinal permeability,[19],prevented the gliadin‐induced increase in intestinal permeability
same,IL-15 expression and ERK1/2 phosphorylation in CFTR-KO cells,[20],failed to modulate both IL‐15 expression and ERK1/2 phosphorylation in Caco‐2CFTR‐KO cells
same,Protective effects in NOD mice,[21],protective effects of VX‐770 were confirmed in NOD mice
same,Effect of VX-770 on P31–43 interaction with CFTR (proximity ligation assay),[22],abolished the interaction of P31–43 with CFTR
same,Prevention of IL-15 accumulation,[23],prevented by VX‐770
Cc1ccc(O)c(-c2cc(-c3ccccc3)n[nH]2)c1 [Vrx‐532],Protection against P31–43-mediated reduction of chloride current,[2],prevented
same,Prevention of P31–43 effects on CFTR stability / plasma membrane level,[7],prevented
same,"Protection from P31–43 effects on BECN1, hVps34, UVRAG, Rab5, Rab7",[9],counteracted
same,Protection of iodide efflux against P31–43,[18],protecting intestinal epithelial cells against P31–43‐mediated CFTR inhibition
same,Abrogation of gliadin-peptide-induced CD3+CD25+ cell increase,[24],highly effective in abrogating these effects of gliadin peptides
